How the values were obtained:
Hepatitis C virus [1] = experiment: Antiviral activity against HCV infected in human clone A cells; format: functional, Hepacivirus hominis; conditions: Hepatitis C virus
Method in brief: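 Clone A replicon cells seeded at 1500 cells/well. Compounds serially diluted in G418-free culture medium and added, then incubated 4 days at 37 °C in 5% CO2. HCV RNA quantified by real-time RT-PCR as ΔCt relative to the mean no-drug control.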

Rattus norvegicus [2] = experiment: AUC (0 to infinity) in rat liver assessed as 2'-F-2'-C-Methyluridine-5''-TP level at 50 mg/kg, po; format: ADME, organism-based; set-up: time infinity, dose 50 mg/kg, route oral; conditions: in vivo
Method in brief: (§1)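 Rats given a single oral gavage dose of 50 mg/kg in 0.5% carboxymethylcellulose sodium, 5 mL/kg. Livers taken at 0.5, 1, 2, 4, 6 and 12 h after CO2 sacrifice and ice-cold saline perfusion, then snap-frozen. Homogenized in 3 volumes of cold 70% methanol with 20 mM EDTA/EGTA. Triphosphate measured by LC/MS/MS (ESI, MRM negative mode), noncompartmental analysis.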

Rattus norvegicus [3] = experiment: AUC (0 to t) in rat liver assessed as 2'-F-2'-C-Methyluridine-5''-TP level at 50 mg/kg, po; format: ADME, organism-based; set-up: dose 50 mg/kg, route oral; conditions: in vivo; method in brief: as §1
Rattus norvegicus [4] = experiment: Cmax in rat liver assessed as 2'-F-2'-C-Methyluridine-5''-TP level at 50 mg/kg, po; format: ADME, organism-based; set-up: dose 50 mg/kg, route oral; conditions: in vivo; method in brief: as §1
Rattus norvegicus [5] = experiment: Tmax in rat liver assessed as 2'-F-2'-C-Methyluridine-5''-TP level at 50 mg/kg, po; format: ADME, organism-based; set-up: dose 50 mg/kg, route oral; conditions: in vivo; method in brief: as §1
[6] = Half life in human liver S9 fraction at 100 uM; format: ADME, subcellular
Method in brief: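 Compound at 100 μM in 50 mM K2HPO4 pH 7.4 with 5 mM MgCl2. Started with 4 mg/mL human liver S9 at 37 °C. Samples at 0–24 h quenched with acetonitrile. Parent remaining measured by LC/MS/MS peak area relative to 0 h, and half-life calculated.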

[7] = Half life in simulated intestinal fluid of pH 7.5 at 50 ug/mL; format: physicochemical
Method in brief: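 Compound at 50 μg/mL in simulated gastric fluid (pH 1.2) or simulated intestinal fluid (pH 7.5), 37 °C, 20 h. Injected by reverse-phase HPLC every 2 h, peak area at 260 nm.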

[8] = Half life in simulated gastric fluid at pH 1.2 at 50 ug/mL; format: physicochemical
Method in brief: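 Compound at 50 μg/mL in simulated gastric fluid (pH 1.2) or simulated intestinal fluid (pH 7.5), 37 °C, 20 h. Injected by reverse-phase HPLC every 2 h, peak area at 260 nm. Percent parent remaining relative to 0 h, giving half-life.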

Hepatitis C virus [9] = experiment: Antiviral activity against HCV infected in human clone A cells assessed as inhibition of cellular rRNA replication at 50 uM; format: functional, Hepacivirus hominis
Homo sapiens = species on record: Homo sapiens; experiment: Half life in human plasma at 100 uM

Row | EC90 (Hepatitis C virus [1]) [nM] | Structure (SMILES) | inhibition at 50 µM (Hepatitis C virus [9]) [%] | also measured
1 | 60 | CCC(C)OC(=O)[C@H](C)NP(=O)(OC[C@H]1O[C@@H](n2ccc(=O)[nH]c2=O)[C@](C)(F)[C@@H]1O)Oc1ccccc1 (some centres not stated) | 93.8 | 
2 | 1720 | C[C@H](NP(=O)(OC[C@H]1O[C@@H](n2ccc(=O)[nH]c2=O)[C@](C)(F)[C@@H]1O)Oc1ccccc1)C(=O)OCCF (some centres not stated) | 43.8 | 
3 | 6800 | C[C@H](NP(=O)(OC[C@H]1O[C@@H](n2ccc(=O)[nH]c2=O)[C@](C)(F)[C@@H]1O)Oc1ccccc1)C(=O)OCC(F)F (some centres not stated) | 38.3 | 
4 | 690 | COC(=O)[C@H](C)NP(=O)(OC[C@H]1O[C@@H](n2ccc(=O)[nH]c2=O)[C@](C)(F)[C@@H]1O)Oc1ccc(F)cc1 (some centres not stated) | 16.8 | 
5 | 580 | COC(=O)[C@H](C)NP(=O)(OC[C@H]1O[C@@H](n2ccc(=O)[nH]c2=O)[C@](C)(F)[C@@H]1O)Oc1ccc(Cl)cc1 (some centres not stated) | 62.8 | 
6 | 2110 | COC(=O)[C@H](C)NP(=O)(OC[C@H]1O[C@@H](n2ccc(=O)[nH]c2=O)[C@](C)(F)[C@@H]1O)Oc1ccc(Br)cc1 (some centres not stated) | 30.8 | 
7 | 450 | COC(=O)[C@H](C)NP(=O)(OC[C@H]1O[C@@H](n2ccc(=O)[nH]c2=O)[C@](C)(F)[C@@H]1O)Oc1ccc(Cl)c(Cl)c1 (some centres not stated) | 63.7 | 
8 | 690 | COC(=O)[C@H](C)NP(=O)(OC[C@H]1O[C@@H](n2ccc(=O)[nH]c2=O)[C@](C)(F)[C@@H]1O)Oc1ccc(Cl)cc1Cl (some centres not stated) | 10.9 | 
9 | 90 | COC(=O)[C@H](C)NP(=O)(OC[C@H]1O[C@@H](n2ccc(=O)[nH]c2=O)[C@](C)(F)[C@@H]1O)Oc1cccc2ccccc12 (some centres not stated) | 95.4 | 
10 | > 50000 | CCOP(=O)(N[C@@H](C)C(=O)OC)OC[C@H]1O[C@@H](n2ccc(=O)[nH]c2=O)[C@](C)(F)[C@@H]1O (some centres not stated) | 16.8 | 

The next lines start with the molecule.

Row | Structure (SMILES) | EC90 (Hepatitis C virus [1]) [nM] | inhibition at 50 µM (Hepatitis C virus [9]) [%] | also measured
11 | CC(C)OC(=O)[C@H](C)NP(=O)(OC[C@H]1O[C@@H](n2ccc(=O)[nH]c2=O)[C@](C)(F)[C@@H]1O)Oc1ccc(Cl)cc1 (some centres not stated) | 420 | 0 | AUC (Rattus norvegicus [2]): 8468 ng·h/g; AUC (Rattus norvegicus [3]): 5143 ng·h/g; Cmax (Rattus norvegicus [4]): 339 ng/g; Tmax (Rattus norvegicus [5]): 1 h; half-life at 100 µM [6]: 0.35 h; half-life at 50 ug/mL [7]: > 20 h; half-life at 50 ug/mL [8]: > 20 h; half-life at 100 µM (Homo sapiens): > 24 h
12 | COC(=O)[C@H](Cc1c[nH]c2ccccc12)NP(=O)(OC[C@H]1O[C@@H](n2ccc(=O)[nH]c2=O)[C@](C)(F)[C@@H]1O)Oc1ccccc1 (some centres not stated) | 15600 | 68.4 | 
13 | CCCCCOC(=O)[C@H](C)NP(=O)(OC[C@H]1O[C@@H](n2ccc(=O)[nH]c2=O)[C@](C)(F)[C@@H]1O)Oc1ccccc1 (some centres not stated) | > 50000 | 92 | 
14 | C[C@H](NP(=O)(OC[C@H]1O[C@@H](n2ccc(=O)[nH]c2=O)[C@](C)(F)[C@@H]1O)Oc1ccccc1)C(=O)OC1CCCCC1 (some centres not stated) | 250 | 61 | AUC (Rattus norvegicus [2]): 8831 ng·h/g; AUC (Rattus norvegicus [3]): 6487 ng·h/g; Cmax (Rattus norvegicus [4]): 557 ng/g; Tmax (Rattus norvegicus [5]): 2 h; half-life at 100 µM [6]: 1.4 h; half-life at 50 ug/mL [7]: > 20 h; half-life at 50 ug/mL [8]: 17 h; half-life at 100 µM (Homo sapiens): > 24 h
15 | C[C@H](NP(=O)(OC[C@H]1O[C@@H](n2ccc(=O)[nH]c2=O)[C@](C)(F)[C@@H]1O)Oc1ccccc1)C(=O)Oc1ccccc1 (some centres not stated) | 18500 | 0 | 
16 | C[C@H](NP(=O)(OC[C@H]1O[C@@H](n2ccc(=O)[nH]c2=O)[C@](C)(F)[C@@H]1O)Oc1ccccc1)C(=O)OCc1ccccc1 (some centres not stated) | 130 | 74.3 | 
17 | C[C@H](NP(=O)(OC[C@H]1O[C@@H](n2ccc(=O)[nH]c2=O)[C@](C)(F)[C@@H]1O)Oc1ccccc1)C(=O)OCc1ccc(F)cc1 (some centres not stated) | 240 | 0 | 
18 | COC(=O)CNP(=O)(OC[C@H]1O[C@@H](n2ccc(=O)[nH]c2=O)[C@](C)(F)[C@@H]1O)Oc1ccccc1 (some centres not stated) | 22100 | 0 | 
